Hits are enriched below; roughly 1.2% of the tested compounds scored in any of these assays.
ASAP1 inh: blocks human ASAP1-stimulated Arf1 GTP hydrolysis. Q9ULH1. inhibition, % at 16.5 µM. hit rate 0.19% among 360,000. GDP FP detection; in the data active means inhibition above about 25%
IDE act: boosts human insulin-degrading enzyme activity in HEK cells; P14735; FAbeta-B cleavage, fluorescence polarization; 0% vehicle, 100% cell-free pure enzyme wells; activation, % at 5.96 µM; hit rate 0.073% among 340,000; AID 493087;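 active means activation above the mean of all tested compounds plus 3 SD, set per screening campaign, cut at about 17% in these data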
ARFGAP1 inhibitor: rat ARFGAP1 inhibition; Q62848; inhibition, % at 16.5 µM; AID 651572; hit rate 0.26% among 360,000; Arfgap1-stimulated ARF1 GTP hydrolysis, GDP FP detection;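 active means inhibition above a per-plate limit, mean inhibition of low control wells plus 3 SD, cut at about 25% in these data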
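Material: rat Arfgap1 catalytic domain, aa 1-136; also added: human ARF1(Δ1-17)-GTP substrate; compound dosing: one concentration, 16.5 µM, DMSO 1.26%; incubation: GTP hydrolysis reaction 2 h at 25 °C; measured by: Tracer-displacement fluorescence polarization with EDTA stop, 620/688 nm; evaluation: % inhibition from polarization; repeats: one replicate per compound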
IDE inh: cellular human IDE inhibition; HEK cells, FAbetaB cleavage, fluorescence polarization; inhibition, % at 5.59 µM; hit rate 0.41% among 320,000; AID 434962;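 active means percent inhibition above the average of all tested compounds plus 3 SD, set per screening campaign, cut at about 16% in these data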;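 further: IDE supplied by intact live HEK cells; FP after avidin binding of uncleaved biotin substrate so inhibition keeps polarization high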
PREPL inh: human PREPL enzyme inhibition | Q4J6C6 | hit rate 0.68% among 320,000 | inhibition, % at 5.96 µM | recombinant PREPL, fluorescence polarization activity-based probe
Target sequence (Q4J6C6 whole entry, looked up): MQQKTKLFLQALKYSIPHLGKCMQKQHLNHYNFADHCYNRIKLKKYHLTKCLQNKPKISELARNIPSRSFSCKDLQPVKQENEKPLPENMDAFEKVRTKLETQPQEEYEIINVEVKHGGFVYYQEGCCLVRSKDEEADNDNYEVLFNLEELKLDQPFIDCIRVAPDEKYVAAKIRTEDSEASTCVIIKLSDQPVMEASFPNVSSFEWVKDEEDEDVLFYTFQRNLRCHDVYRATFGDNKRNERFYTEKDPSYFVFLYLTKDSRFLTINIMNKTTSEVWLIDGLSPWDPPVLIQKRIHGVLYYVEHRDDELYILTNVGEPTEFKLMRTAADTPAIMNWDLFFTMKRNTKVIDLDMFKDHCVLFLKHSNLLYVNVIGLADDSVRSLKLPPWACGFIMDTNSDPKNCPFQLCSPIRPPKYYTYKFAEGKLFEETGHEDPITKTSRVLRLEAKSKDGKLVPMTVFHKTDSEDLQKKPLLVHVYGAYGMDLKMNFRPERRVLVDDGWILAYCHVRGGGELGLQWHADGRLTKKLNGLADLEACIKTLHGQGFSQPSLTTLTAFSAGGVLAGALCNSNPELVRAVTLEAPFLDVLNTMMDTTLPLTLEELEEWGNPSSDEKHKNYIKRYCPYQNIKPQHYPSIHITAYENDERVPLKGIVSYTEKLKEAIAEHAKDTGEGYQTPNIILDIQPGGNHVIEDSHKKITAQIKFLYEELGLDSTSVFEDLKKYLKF
PREPL inh cf: human PREPL inhibition, confirmation; shares compounds with PREPL inh; recombinant PREPL, fluorescence polarization activity probe; inhibition, % at 5.96 µM; hit rate 67% among 2,000
A number is an active result; n = inactive; x = no result given. Unless noted, no stated cut-off is given here; in the data, active means inhibition above about 43%; inactive means the rest.

SMILES	ASAP1 inh	IDE act	ARFGAP1 inhibitor	IDE inh	PREPL inh	PREPL inh cf
COc1ccc(/C=C/c2cccc[n+]2C)c(O)c1	n	n	n	n	n	x
N#C/C(=C\c1cccs1)C(=O)Nc1nccs1	n	n	n	n	n	x
CCN1CCN(c2ccc(NC(=O)COc3ccc(Cl)cc3C)cc2)CC1	n	n	n	n	43.5	53.0
O=C(NC1CCCCC1)C1CCN(C(=O)c2ccc(Cl)cc2)CC1	n	n	n	n	n	x
CCn1c2ccccc2c2cc(NC(=O)c3ccc(=O)oc3)ccc21	n	x	n	n	71	x
CC(/C=C/c1ccccc1)=N\Nc1nc2c(c(=O)[nH]c(=O)n2C)n1CCO	x	x	x	n	n	x
CCN1CCN(Cc2ccc(NC(=O)c3cc(NC(=O)N4CCNC4=O)cc(OC)c3)cc2C(F)(F)F)CC1	n	n	n	n	n	x
Cc1cc(C)c2nc(N3C(=O)C(O)=C(C(=O)c4ccco4)C3c3ccco3)sc2c1 (configuration not stated)	n	n	n	n	44	53
Cc1cc(N)ccc1N1CCCC1	x	n	x	n	57	45
N#Cc1c(N)sc(=S)c2c1CCN(Cc1ccccc1)C2	x	x	x	n	73.6	x
Cc1ccc(OCC(O)Cn2c(=N)n(CCN3CCOCC3)c3ccccc32)cc1 (configuration not stated)	n	n	n	n	45.0	n
O=S1(=O)N[C@H](c2ccccc2)C[C@H](c2ccc(C(F)(F)F)cc2)O1	n	n	n	n	n	x
CCn1ccnc1CN1CCC(n2nccc2NC(=O)c2ccccc2OC)CC1	n	n	n	n	n	x
Cn1c2c(c(=O)n3ncnc13)CCCC2	n	n	n	16.9	n	x
CCN(CCN(C)C)C(=O)C1CCN(S(=O)(=O)c2c(C)noc2/C=C/c2ccccc2F)CC1	n	n	n	n	44	n
c1ccc2c(c1)CCN(c1nc3cc4c(cc3s1)OCCO4)C2	n	n	n	n	48	n
COc1ccc(-c2ccc(CNCc3ccccn3)o2)cc1Cl	x	x	x	n	51.0	x
Cc1cc(NC(=O)Cc2c(C)[nH]c3ccccc23)ccc1Oc1cccnc1	n	x	n	x	x	x
Cc1ccccc1OCC(=O)Nc1ccc(N2CCN(C(=O)c3ccco3)CC2)cc1	n	n	n	n	58.3	47.6
C[C@@H]1COc2cccc(NC3CC3)c2S(=O)(=O)N1	n	x	n	x	x	x
Cc1ccc(OCc2cc(C(=O)N3CCc4[nH]cnc4C3c3ccccn3)no2)cc1C (configuration not stated)	n	n	n	n	n	x
O=[N+]([O-])c1ccc(C(O)CN=Cc2ccc(O)cc2O)cc1 (configuration not stated)	n	n	n	n	48.5	n
Cc1cc(C)cc(OCC(=O)Nc2ccc(N3CCN(C(=O)c4ccco4)CC3)cc2)c1	n	n	n	n	n	x
Cc1ccc(S(=O)(=O)NCC(C)n2nc(C)cc2C)cc1 (configuration not stated)	n	n	n	n	n	x
C[C@H]1CN([C@@H](C)CO)C(=O)CCCn2cc(nn2)CO[C@@H]1CN(C)C(=O)c1ccc2ccn(C)c2c1	n	x	n	x	x	x
SMILES	ASAP1 inh	IDE act	ARFGAP1 inhibitor	IDE inh	PREPL inh	PREPL inh cf
COC(=O)c1ccc2nc(C)cc(Nc3ccc(N(C)C)cc3)c2c1	n	n	n	n	50	n
COc1ccc(-c2cc(-c3c(O)c(OC)c4occc4c3OC)[nH]n2)cc1OC	n	n	n	n	50.9	x
Cc1ccn2cc(-c3ccc(O)c(O)c3)nc2c1	n	n	n	n	n	x
CCN1C(c2ccc(F)cc2)=CS/C1=C(/C#N)c1nnc2n1-c1ccccc1SC2	n	x	n	x	x	x
Nc1nc(-c2ccccc2)c(N=Nc2ccccc2Cl)s1	n	n	n	n	61.4	62.2
COc1ccc2c(c1)c(C(=O)N/N=C/c1cccc(O)c1)c(C)n2C	n	n	n	n	n	x
CCc1ccc(C2CC(c3ccc(Cl)cc3)n3nc(N)nc3N2)cc1 (configuration not stated)	n	n	n	n	45	49
CCOC(=O)C1CCN(C(=O)Nc2ccc3nc(-c4ccco4)c(-c4ccco4)nc3c2)CC1	x	n	x	n	60	64
COc1ccccc1-c1c(C)oc2c(CN3CCN(C)CC3)c(O)ccc2c1=O	n	n	n	n	n	x
CC(C)N1CCC2(CC1)C(C#N)=C(N)NC(S)=C2C#N	x	x	x	n	49.2	x
N=C1/C(=C\c2ccc(OC(=O)c3ccccc3Cl)cc2)C(=O)N=C2SC(N3CCOCC3)=NN12	n	n	n	n	53	n
O=C(N/N=C/c1cc(Cl)cc([N+](=O)[O-])c1O)c1ccc2c(c1)OCO2	n	n	n	n	n	x
CCCNC(=O)C1(C)CCCN(C(=O)c2cc(C)nn2C(C)(C)C)C1 (configuration not stated)	n	x	n	x	x	x
Cc1ccc(S(=O)(=O)Nc2ccc3c(c2)C(=O)N([C@H](C)CO)C[C@H](C)[C@@H](CN(C)C(=O)Nc2ccc(C(F)(F)F)cc2)O3)cc1	n	n	n	n	45	n
C[C@H](CO)N1C[C@H](C)[C@@H](CN(C)C(=O)Nc2ccc(C(F)(F)F)cc2)Oc2ccc(NS(=O)(=O)c3cccs3)cc2C1=O	n	n	n	n	n	x
O=c1oc2c(CN3CCCCC3)c(O)ccc2cc1-c1nc2ccccc2[nH]1	n	n	n	x	x	x
O=C(N/N=C/c1ccc(O)cc1)c1cc[n+](Cc2ccccc2)cc1	n	n	n	n	n	x
Oc1ccc(/C=N/Nc2nc(-c3cccnc3)nc3ccccc23)c(O)c1	n	n	n	n	58	n
CC(C)CC(=O)Nc1ccc(S(=O)(=O)N2CCCC2)cc1	n	n	n	n	n	x
O=C(/C=C/c1cccnc1)c1ccc(NC(=O)c2cccc(Br)c2)cc1	25.9	n	n	n	n	x
C#CCn1c(=NC(=O)c2sc3ccccc3c2Cl)sc2cc(S(N)(=O)=O)ccc21	n	n	82.2	n	n	x
COc1cc(NC(=O)c2csc(-c3ccncc3)n2)cc(C(=O)Nc2cccc(C(F)(F)F)c2)c1	n	n	n	n	n	x
C(=N\Nc1nc2ccccc2[nH]1)/c1c[nH]c2ccccc12	n	n	n	n	49	54
